# Laboratory results taken from ChEMBL document CHEMBL4680213, “Novel androgen receptor antagonist identified by structure-based virtual screening, structural optimization, and biological evaluation” (Eur J Med Chem, 2020).
# Calls of active or inactive are those of the source. No cut-off for these calls is given here.
# What was measured:
# PC-3 = test: Antiproliferative activity against human PC-3 cells assessed as reduction in cell proliferation measured after 72 hrs by MTT assay; assay type: functional, cell-based
# Summary of the method: (§1)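 LNCaP, C4-2, PC3 and DU145 seeded in RPMI-1640 with 5% charcoal-stripped serum (LNCaP 3×10^3, the others 1.5×10^3 cells/well). After 24 h at 37 °C, treated with 5 nM DHT and serial compound dilutions for 72 h. MTT 4 h, formazan dissolved overnight in 10% SDS-0.1% HCl-PBS. A570 read with 650 nm reference.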
# Androgen receptor [1] = target: T1, Androgen receptor (Homo sapiens, UniProt P10275); assay type: cell-based, LNCaP
# T1 sequence (P10275 whole entry): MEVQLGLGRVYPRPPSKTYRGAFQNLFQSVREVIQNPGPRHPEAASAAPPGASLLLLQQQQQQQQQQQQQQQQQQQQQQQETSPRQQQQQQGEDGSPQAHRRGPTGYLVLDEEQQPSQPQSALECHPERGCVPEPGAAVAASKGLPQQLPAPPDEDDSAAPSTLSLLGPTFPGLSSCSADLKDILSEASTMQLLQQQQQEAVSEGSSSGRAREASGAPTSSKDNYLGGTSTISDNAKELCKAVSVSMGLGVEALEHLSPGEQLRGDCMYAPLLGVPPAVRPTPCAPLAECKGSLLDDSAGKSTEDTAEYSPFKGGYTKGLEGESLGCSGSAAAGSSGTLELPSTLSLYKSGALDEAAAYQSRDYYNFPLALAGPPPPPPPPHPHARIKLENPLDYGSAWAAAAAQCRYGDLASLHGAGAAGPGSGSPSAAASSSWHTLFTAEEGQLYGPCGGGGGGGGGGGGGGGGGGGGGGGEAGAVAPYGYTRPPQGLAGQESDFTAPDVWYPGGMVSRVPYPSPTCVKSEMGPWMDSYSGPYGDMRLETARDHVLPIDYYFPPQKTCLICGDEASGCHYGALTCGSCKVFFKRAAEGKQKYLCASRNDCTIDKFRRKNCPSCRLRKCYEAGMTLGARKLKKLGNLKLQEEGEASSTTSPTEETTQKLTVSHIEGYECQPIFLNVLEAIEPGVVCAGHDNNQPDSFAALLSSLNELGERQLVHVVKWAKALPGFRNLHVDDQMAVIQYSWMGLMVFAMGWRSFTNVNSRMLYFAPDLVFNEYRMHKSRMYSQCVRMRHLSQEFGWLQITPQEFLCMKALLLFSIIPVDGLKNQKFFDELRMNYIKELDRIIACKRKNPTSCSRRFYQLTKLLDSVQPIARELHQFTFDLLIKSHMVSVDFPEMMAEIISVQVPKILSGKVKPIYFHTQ
# NIH3T3 = test: Cytotoxicity against mouse NIH/3T3 cells assessed as reduction in cell viability at 50 uM after 24 hrs by MTT assay; assay type: cell-based; conditions: nih3t3, 24 h
# [2] = target: T2, Androgen receptor (Homo sapiens) (UniProt P10275); test: Antagonist activity at androgen receptor in human LNCaP cells assessed as reduction in DHT-induced TMPRSS2 mRNA expression after 48 hrs by SYBR green dye based qPCR analysis; assay type: cell-based; conditions: filed as antagonist
# T2 sequence (whole entry): T1 sequence (P10275 whole entry)
# Summary of the method: (§2)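 LNCaP cells kept in medium with 5% charcoal-stripped serum in six-well plates. Treated with DHT 5 nM plus compound at 0.1, 1 or 10 μM, or DMSO. mRNA extracted 48 h after treatment, reverse transcribed and quantified by qPCR.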
# [3] = target: T2, Androgen receptor (Homo sapiens); test: Displacement of fluormone-AL green from GST-tagged androgen receptor LBD (unknown origin) at 10 uM measured after 4 hrs by fluorescence polarization assay; conditions: filed as antagonist
# Summary of the method: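 PolarScreen AR competitor assay. Compound mixed with GST-tagged AR-LBD and Fluormone AL Green in AR Green assay buffer, incubated 4 h at room temperature protected from light. Fluorescence polarization (mP) measured.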
# LNCaP [4] = test: Antiproliferative activity against human LNCaP cells assessed as reduction in cell proliferation measured after 72 hrs by MTT assay; assay type: functional, cell-based; summary of the method: as §1
# LNCaP [5] = test: Effect on prostate specific antigen mRNA expression in human LNCaP cells at 0.1 to 10 uM measured after 48 hrs by SYBR green dye based qPCR analysis; assay type: functional, cell-based; conditions: dose 0.1-10 µM; summary of the method: as §2
# LNCaP C4-2 = test: Antiproliferative activity against human LNCaP C4-2 cells assessed as reduction in cell proliferation measured after 72 hrs by MTT assay; assay type: functional, cell-based; summary of the method: as §1
# DU-145 = test: Antiproliferative activity against human DU-145 cells assessed as reduction in cell proliferation measured after 72 hrs by MTT assay; assay type: functional, cell-based; summary of the method: as §1
# [6] = target: T3, Prostate-specific antigen (Homo sapiens, UniProt P07288); test: Inhibition of prostate specific antigen in human LNCaP cells; assay type: cell-based
# T3 sequence (P07288 whole entry): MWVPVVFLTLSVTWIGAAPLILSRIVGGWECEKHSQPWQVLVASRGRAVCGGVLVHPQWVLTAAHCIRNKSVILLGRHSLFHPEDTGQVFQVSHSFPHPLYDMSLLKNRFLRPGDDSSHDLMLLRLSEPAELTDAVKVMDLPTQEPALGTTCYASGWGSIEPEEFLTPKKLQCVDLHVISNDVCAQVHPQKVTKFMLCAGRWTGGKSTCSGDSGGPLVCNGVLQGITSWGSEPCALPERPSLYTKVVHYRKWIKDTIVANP
# [7] = target: T2, Androgen receptor (Homo sapiens); test: Antagonist activity at androgen receptor in human LNCaP cells transfected with ARR2 PB-eGFP assessed as inhibition of DHT-induced transcriptional activity at 10 uM measured after 3 days by fluorescence assay relative to control; assay type: cell-based; conditions: filed as antagonist, time 3.0 day
# Summary of the method: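 LNCaP-ARR2PB-eGFP reporter cells in RPMI-1640 starved 5 days in 5% charcoal-stripped serum. Seeded at 3.5×10^4 cells/well, 24 h at 37 °C, 5% CO2. Co-treated with 5 nM DHT and compound at 10 µM (screen) or 0–50 µM. Fluorescence read after 3 days (ex 485, em 535 nm).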
# Androgen receptor [8] = target: T1, Androgen receptor; test: Displacement of fluormone-AL green from GST-tagged androgen receptor LBD (unknown origin) measured after 4 hrs by fluorescence polarization assay
SMILES,Activity (PC-3),IC50 (Androgen receptor [1]),inhibition [3],Activity (LNCaP C4-2),Activity (DU-145),further results
Brc1ccc(C2Nc3ccc4ccccc4c3C3C=CCC32)cc1 (stereo unspecified),Active,0.15 µM,Active,Active,Active,Activity (NIH3T3): Non-Toxic; Activity [2]: Dose-dependent effect; Activity (LNCaP [4]): Active; Activity (LNCaP [5]): Active
c1ccc(C2Nc3ccc4ccccc4c3C3C4CCC(C4)C23)cc1 (stereo unspecified),–,5.6 µM,–,–,–,–
Clc1ccc(C2Nc3ccc4ccccc4c3C3C4CCC(C4)C23)cc1 (stereo unspecified),–,7.45 µM,–,–,–,–
Clc1ccc(C2Nc3ccc4ccccc4c3C3C=CCC32)cc1 (stereo unspecified),–,1.92 µM,Active,–,–,–
Clc1ccc(C2Nc3ccc4ccccc4c3C3OCCCC23)c(Cl)c1 (stereo unspecified),–,20.4 µM,–,–,–,–
CCOC(=O)C1Nc2ccc3ccccc3c2C2C=CCC12 (stereo unspecified),–,0.82 µM,Active,–,–,–
Fc1ccccc1C1Nc2ccc3ccccc3c2C2C=CCC21 (stereo unspecified),–,0.22 µM,Active,–,–,–
CNC(=O)c1ccc(N2C(=S)N(c3ccc(C#N)c(C(F)(F)F)c3)C(=O)C2(C)C)cc1F [ENZALUTAMIDE],Active,–,–,Active,Active,Activity (LNCaP [4]): Active; IC50 [6]: 0.13 µM
Clc1ccccc1C1Nc2ccc3ccccc3c2C2C=CCC21 (stereo unspecified),Active,2.4 µM,Active,Active,Active,Activity (NIH3T3): Non-Toxic; inhibition [7]: > 50%; IC50 (Androgen receptor [8]): 4.02 µM
